According to ChEMBL document CHEMBL4706496, “Discovery of novel aminopiperidinyl amide CXCR4 modulators through virtual screening and rational drug design” (Eur J Med Chem, 2020):
Activity calls are given as the source filed them.

Columns and labels:
[1] = target: C-X-C chemokine receptor type 4 (Homo sapiens) (UniProt P61073); experiment: Binding affinity to human CXCR4 in human MDA-MB-231 cells assessed as inhibition of CXCR4-targeted conjugate formation preincubated with compound followed by biotinylated-TN14003 addition and measured after 45 mins by competition based microscopic analysis; type: cell-based
Outline: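 MDA-MB-231 cells in chamber slides preincubated with compound at 1, 10, 100 and 1000 nM. Then fixed in 4% formaldehyde, incubated with 50 nM biotinylated TN14003, and stained with streptavidin–rhodamine. Fluorescence imaged by microscopy and quantified. EC defined as the concentration blocking >50% of probe signal; IC50 obtained by curve fitting.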

MDA-MB-231 = experiment: Antiinvasive activity against human MDA-MB-231 cells assessed as inhibition of cell migration at 100 nM incubated for 22 hrs by H and E staining based matrigel invasion assay; type: functional
Outline: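 MDA-MB-231 cells (DMEM, 10% FBS, penicillin/streptomycin) seeded on Matrigel in upper chamber with compound at 100 nM; 200 ng/mL CXCL12 in lower chamber as chemoattractant. Invaded cells at the Matrigel bottom fixed in methanol, H&E stained and counted to give percentage invasion.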

[2] = Stability in athymic nude-Foxn1 mouse serum measured upto 120 mins by HPLC method; type: ADME, cell-free; details: 2 h
Outline: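 Blood from female athymic nude mice (7 weeks) taken from orbital venous sinus and spun at 13,000 rpm, 6 min, 4 °C. Supernatant mixed 4:1 with 10 mM aqueous compound solution (stock) and held at 36.6 °C. Samples at 0, 5, 15, 30, 60, 120 min passed through 10 kDa filter. Filtrate run on C18 HPLC, acetonitrile/water (0.1% TEA) 3:7, detection at 310 nm. Half-life from one-phase decay fit.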

Mus musculus [3] = experiment: Antiinflammatory activity in carrageenan-induced JAZ 007850 J:NU mouse model assessed as reduction in infiltration of CXCR-4 expressing cells at 10 mg/kg, ip qd measured after 74 hrs by immunohistochemistry assay; type: functional, organism-based
Outline: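 Carrageenan paw edema tissue (male nude mice, 10 mg/kg i.p. daily, harvested 74 h) formalin-fixed, paraffin-embedded, deparaffinized. Antigen retrieval by microwaving in 10 mM sodium citrate pH 6.0. Blocked with hydrogen peroxide, avidin/biotin and horse serum. Anti-CXCR4 antibody at 1:500 overnight at 4 °C, then biotinylated secondary and avidin-biotin complex. Developed with diaminobenzidine, hematoxylin counterstain; H&E sections also examined.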

Mus musculus [4] = experiment: Antiinflammatory activity in JAZ 007850 J:NU mouse assessed as decrease in carrageenan-induced paw edema treated at 10 mg/kg, ip qd starting 30 min after carrageenan challenge measured after 74 hrs

Sequence of C-X-C chemokine receptor type 4 (Homo sapiens) (P61073 whole entry): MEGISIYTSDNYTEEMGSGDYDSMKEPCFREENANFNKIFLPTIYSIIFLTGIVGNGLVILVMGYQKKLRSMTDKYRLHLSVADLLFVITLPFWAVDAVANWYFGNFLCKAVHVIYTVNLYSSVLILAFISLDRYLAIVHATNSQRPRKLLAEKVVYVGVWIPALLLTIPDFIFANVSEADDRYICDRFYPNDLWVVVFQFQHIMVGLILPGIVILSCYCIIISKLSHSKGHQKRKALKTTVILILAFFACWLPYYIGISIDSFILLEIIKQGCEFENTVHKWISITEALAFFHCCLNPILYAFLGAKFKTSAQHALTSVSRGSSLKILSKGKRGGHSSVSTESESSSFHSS

| SMILES | EC [1] [nM] | inhibition at 0.1 µM (MDA-MB-231) [%] | inhibition (MDA-MB-231) | t1/2 [2] [h] | inhibition (Mus musculus [3]) | inhibition (Mus musculus [4]) |
| --- | --- | --- | --- | --- | --- | --- |
| N[C@@H](C(=O)NC1CCN(C(=O)CCn2ccc3ccncc32)CC1)c1ccccc1 | 100 | 68.6 | – | – | – | – |
| C[C@H](C(=O)N[C@@H]1CCN(Cc2ccccc2)C1)N1CCC(C(=O)Nc2cc(O)ccc2Cl)CC1 | > 1000 | – | inactive | – | – | – |
| NC(=O)C1CCN(Cc2ccc(NC(=O)CCc3c[nH]c4ccccc34)cc2)CC1 | 1000 | – | inactive | – | – | – |
| O=C(NCCc1c[nH]c2ccccc12)C1CCN(C(=O)Cc2nnc(O)c3ccccc23)CC1 | 1000 | – | inactive | – | – | – |
| C[C@@H](NC(=O)[C@@H](N)c1ccccc1)C(=O)N1CCN(C(=O)CCn2ccc3ccncc32)CC1 | 100 | 15.7 | – | – | – | – |
| N=C(N)NCCC[C@H](N)C(=O)NC1CCN(C(=O)CCn2ccc3ccncc32)CC1 | 1 | 78.5 | – | 1.28 | Active | Active |
| O=C(Nc1ccc2c(c1)OCO2)C1CCN(C(=O)NC2CCN(Cc3ccccc3)CC2)CC1 | 10 | 9.3 | – | – | – | – |
| O=C(CN1CCC(n2nnc(-c3cccs3)n2)CC1)Nc1ccc(Cn2cncn2)cc1 | 100 | 40.9 | – | – | – | – |
